29 compounds from ChEMBL document CHEMBL1155456, “Thiadiazole carbamates: potent inhibitors of lysosomal acid lipase and potential Niemann-Pick type C disease therapeutics” (J Med Chem, 2010) can be followed below.

Active and inactive are the calls of the source.

What is called IC50 is the concentration that inhibits the measured activity by half. Read a high IC50 as lower potency.

The nature of data set [1]: Cytotoxicity against human GM03123 cells at 10 uM. The class given is cell-based.
Data set [2] can be described thus: Cytotoxicity against human GM05659 cells at 10 uM. The class given is cell-based.
Data set [3] concerns the target T1, Lysosomal acid lipase/cholesteryl ester hydrolase (Homo sapiens) (UniProt P38571).
T1 sequence (whole entry): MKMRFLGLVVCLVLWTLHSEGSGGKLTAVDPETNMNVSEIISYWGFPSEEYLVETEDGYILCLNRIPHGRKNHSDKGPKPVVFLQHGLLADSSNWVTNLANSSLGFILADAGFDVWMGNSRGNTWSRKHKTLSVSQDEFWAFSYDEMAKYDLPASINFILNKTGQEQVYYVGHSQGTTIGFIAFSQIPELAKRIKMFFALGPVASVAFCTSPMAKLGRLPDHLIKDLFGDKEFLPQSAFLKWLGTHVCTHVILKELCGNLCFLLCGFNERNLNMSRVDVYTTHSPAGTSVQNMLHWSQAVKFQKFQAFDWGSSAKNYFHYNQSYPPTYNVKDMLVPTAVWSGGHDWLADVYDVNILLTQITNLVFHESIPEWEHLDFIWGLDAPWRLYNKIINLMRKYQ
As to the kind of experiment: Inhibition of human LAL at 10 uM after 30 mins by fluorescence assay.

The target of data set [4] is T1, Lysosomal acid lipase/cholesteryl ester hydrolase (Homo sapiens). As to the kind of experiment: Inhibition of human LAL at 833 nM by fluorescence assay. To be noted: TDE = time-dependent effect. In a few lines: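 Purified human LAL pre-incubated with compound at 833 nM for varying times at 37 °C (500 nM final in assay). Reaction started with 125 μM (final) 4-methylumbelliferyl oleate, followed 30 min at 37 °C. Normalized to DMSO control; mean ± SEM of 2 experiments, 12 wells per condition.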

The target in data set [5] is T2, Lysosomal acid lipase/cholesteryl ester hydrolase (Homo sapiens, UniProt P38571).
T2 sequence (P38571 whole entry): T1 sequence (whole entry)
As to the kind of experiment: Inhibition of human LAL after 30 mins by fluorescence assay. In a few lines: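 Purified recombinant human LAL (1 mU/ml final) with threefold serial compound dilutions in 200 mM sodium acetate pH 5.5, 0.02% Tween-20, 30 min at 37 °C. 125 μM (final) 4-methylumbelliferyl oleate in Triton X-100 added; fluorescence (ex 355/em 450) read after 1 h at 37 °C. IC50 from rectangular-hyperbola fit of normalized activity; mean ± SEM of 3 independent experiments.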

Data set [6] addresses T1, Lysosomal acid lipase/cholesteryl ester hydrolase (Homo sapiens). As to the kind of experiment: Inhibition of human LAL assessed as enzyme decarbamoylation rate constant at 10 uM after 30 mins by fluorescence assay. In a few lines: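 Purified human LAL carbamoylated with 10 μM compound for 30 min, then diluted 250× to 40 nM with 125 μM 4-methylumbelliferyl oleate. Run at 37 °C, pH 5.5 acetate buffer with Tween and Triton X-100; fluorescence read every 10 min for 2 h. k3 from linear regression of ln(fraction inhibited) vs time; mean ± SEM of 4 experiments.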

For data set [7] the target is unchanged. As to the kind of experiment: Competitive inhibition of human LAL preincubated for 30 mins by Lineweaver-Burke plot analysis. In a few lines:
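Purified recombinant human LAL pre-incubated with inhibitor 30 min at 37 °C; reaction started with 4-methylumbelliferyl oleate at various concentrations, monitored 45 min. Concentrations are final. Lineweaver-Burk plots fitted by linear regression; two independent experiments, 6–8 wells per treated condition.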

Data set [8] has the same target. As to the kind of experiment: Inhibition of LAL in human GM05659 cell lysate assessed as reduction in lysosomal storage organelle cholesterol level at 0.1 to 10 uM after 4 days by bicinchoninic acid assay. In a few lines: (§1)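 Human fibroblasts in MEM with 10% FBS, exposed to compound 3–4 days (withdrawal variant: 3 days treatment, then 1 day compound-free). Cells PBS-washed, rinsed in 150 mM sodium acetate pH 5.5, lysed in 1% Triton X-100 for 30 min at 37 °C. 1 mM (final) 4-methylumbelliferyl oleate added; fluorescence activity normalized to protein by bicinchoninic acid assay.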

The target is the same in data set [9]. As to the kind of experiment: Inhibition of LAL in human GM05659 cell lysate assessed as reduction in lysosomal storage organelle cholesterol level at 0.1 to 10 uM treated for 3 days measured after 1 day of compound withdrawal by bicinchoninic acid assay. In a few lines: as §1
Data set [10] shares this target. Description: Inhibition of LAL in intact human GM03123 cells assessed as reduction in lysosomal storage organelle cholesterol level at 10 uM after 3 days by filipin LSO assay. The data set is classed as cell-based. In a few lines: (§2)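 Fibroblasts in MEM with 10% FBS treated 3 days, stained with filipin or LipidTOX green, imaged by automated fluorescence microscopy. After background correction, integrated thresholded fluorescence within lysosomal storage organelles was normalized to total cell area defined by low-threshold filipin signal.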

The target is the same in data set [11]. As to the kind of experiment: Inhibition of LAL in intact human GM05659 cells assessed as increase in neutral lipid accumulation in lysosomal storage organelle at 10 uM after 3 days by lipidTox green staining-based fluorescence microscopy. The data set is classed as cell-based. In a few lines: as §2

With `Oc1nsnc1N1CCCC1`, the Activity entry in data set [1] and in [2] was “Non-toxic” each time. For the same compound, the inhibition result in data set [3] is “inactive”.
`COC(N)=O`: in data set [3], the inhibition entry is “inactive”.
`Oc1nsnc1N1CCCCC1`: the Activity entry in data set [1] and in [2] was “Non-toxic” each time. Besides, the inhibition entry in data set [3] is “inactive”.
As to `O=C(Cc1nsnc1N1CCOCC1)N1CCOCC1`, the Activity entry in data set [1] and in [2] was “Non-toxic” each time. In addition, in [3], the inhibition entry is “inactive”.
On to `COC(=O)C(CCc1ccccc1)c1nsnc1N1CCOCC1` (racemic), for which the Activity result in [1] and in data set [2] was “Non-toxic” in each case. Also, the inhibition result in data set [3] is “inactive”.
Consider `CC(C)(C)OC(=O)Cc1nsnc1N1CCOCC1`, for which the Activity result in data set [1] and in data set [2] was “Non-toxic” throughout. The inhibition entry in data set [3] is “inactive”.
With `CC(C)(C)C(=O)Cc1nsnc1N1CCOCC1`, the Activity entry in data set [1] and in data set [2] was “Non-toxic” throughout. The inhibition result in [3] is “inactive”.
Regarding `O=C(Oc1nsnc1N1CCCCC1)N1CCOCC1`, the inhibition result in [4] is “tde”. For the same compound, the Activity result in [1] is “Non-toxic”; in [6] it was 0.003 min⁻¹; in data set [2], “Non-toxic”. The compound further had an IC50 in data set [5] of 68 nM. Also, the inhibition entry in data set [7] and in data set [8] was “Active” each time.
Take `CCOC(=O)Cc1nsnc1N1CCOCC1`: the Activity result in [1] and in data set [2] was “Non-toxic” each time. The inhibition entry in data set [3] was “inactive”.
For the compound `O=C(Oc1nsnc1N1CCCC1)N1CCOCC1`, the inhibition entry in data set [4] is “tde”. Moreover, the results for the Activity entry in [1], in [6] and in [2] were “Non-toxic”, 0.0037 min⁻¹ and “Non-toxic”, respectively. In data set [5], inhibition was half-maximal at 473 nM (IC50). The inhibition result in data set [8] was “Active”.
On to `CN(C)C(=O)Oc1cccc([N+](C)(C)C)c1`, for which the inhibition result in data set [3] is “inactive”.
As for `Oc1nsnc1N1CCOCC1`, the Activity entry in [1] and in data set [2] was “Non-toxic” in each case. In data set [3], the inhibition result was “inactive”.
`O=C(Oc1nsnc1N1CCCC1)N1CCCCC1`: the Activity result in [1] was “Non-toxic”; in [6], 0.0007 min⁻¹; in data set [2], “Non-toxic”. The compound also registered an IC50 in [5] of 496 nM. In addition, the inhibition result in data set [9] and in data set [8] was “Active” in each case.
As to `O=C(Oc1nsnc1N1CCCCC1)N1CCCCC1`, in data set [4], the inhibition result is “tde”. The Activity entry is “Non-toxic” in data set [1], 0.001 min⁻¹ in data set [6] and “Non-toxic” in data set [2]. The IC50 in data set [5] came out at 152 nM. In addition, the inhibition entry in data set [10], in data set [11], in [9] and in [8] was “Active” throughout.
Regarding `COC(=O)C(C)(C)c1nsnc1N1CCOCC1`, the Activity entry in data set [1] and in data set [2] was “Non-toxic” in each case. Also, the inhibition entry in data set [3] was “inactive”.
Consider `COC(=O)C(C)c1nsnc1N1CCOCC1` (racemic), for which the Activity entry in [1] and in [2] was “Non-toxic” in each case. Also, in data set [3], the inhibition entry is “Active”.
`CC(C(=O)c1ccccc1)c1nsnc1N1CCOCC1` (racemic): the Activity entry in data set [1] and in [2] was “Non-toxic” in each case. In addition, the inhibition entry in data set [3] is “inactive”.
As for `CN1CCC(OC(=O)Nc2ccc(F)cc2)CC1`, in [3], the inhibition result was “inactive”.
Still for that read-out and setting: for `CNC(=O)Oc1ccc2c(c1)[C@]1(C)CCN(C)[C@@H]1N2C` the value was “inactive”.
In the case of `O=C(Oc1nsnc1N1CCCCCC1)N1CCCCC1`, in data set [4], the inhibition result is “tde”. In addition, the Activity result is “Non-toxic” in data set [1], 0.0013 min⁻¹ in data set [6] and “Non-toxic” in data set [2]. The compound also gave an IC50 in data set [5] of 300 nM. Also, the inhibition result in [9] and in data set [8] was “Active” each time.
With `NCCCCCCNC(=O)OCc1ccccc1`, the inhibition entry in [3] is “inactive”.
Take `Oc1nsnc1N1CCCCCC1`: the Activity result in data set [1] and in [2] was “Non-toxic” throughout. Besides, in data set [3], the inhibition entry was “inactive”.
Consider `COc1ccccc1OCC(CO)OC(N)=O` (stereo not given), for which the inhibition entry in data set [3] was “inactive”.
In the case of `O=C(Oc1nsnc1N1CCOCC1)N1CCOCC1`, the inhibition entry in data set [4] is “tde”. Besides, the results for the Activity result in [1], in data set [6] and in [2] were “Non-toxic”, 0.0043 min⁻¹ and “Non-toxic”, respectively. In [5], this compound had an IC50 of 492 nM. In addition, the inhibition result in [10] and in [11] was “inactive” each time. In data set [8], the inhibition entry was “Active”.
For the compound `O=C(Oc1nsnc1N1CCCCCC1)N1CCOCC1`, the inhibition entry in [4] was “tde”. The Activity entry in [1] is “Non-toxic”; in data set [6], 0.0042 min⁻¹; in [2], “Non-toxic”. The compound further displayed an IC50 in data set [5] of 189 nM. In data set [8], the inhibition result is “Active”.
In the case of `O=C(Cc1nsnc1N1CCCCC1)N1CCOCC1`, the Activity result in data set [1] and in [2] was “Non-toxic” each time. The inhibition entry in [3] was “inactive”.
Regarding `O=C(Cc1nsnc1N1CCOCC1)c1ccccc1`, the Activity entry in data set [1] and in data set [2] was “Non-toxic” throughout. In addition, in [3], the inhibition entry is “inactive”.
With `O=C(Oc1nsnc1N1CCOCC1)N1CCCCC1`, the inhibition entry in [4] is “tde”. Further, the Activity result in [1] is “Non-toxic”; in data set [6], 0.0016 min⁻¹; in data set [2] it was “Non-toxic”. For the same compound, in data set [5], half-maximal inhibition (IC50) required 424 nM. Besides, the inhibition entry in [8] was “Active”.
`CC(C)(C)OC(=O)Cc1nsnc1N1CCCCC1`: the Activity result in data set [1] and in [2] was “Non-toxic” each time.
